Assay results from different studies.
Each line is one published result; the experiments were not run side by side.
SLC6A2: Sodium-dependent noradrenaline transporter (SLC6A2, Homo sapiens, UniProt P23975)
DNA dC->dU-editing enzyme APOBEC-3B: DNA dC->dU-editing enzyme APOBEC-3B (Homo sapiens, UniProt Q9UH17)
FPR1: fMet-Leu-Phe receptor (FPR1, Homo sapiens, UniProt P21462)

With `Fc1ccc(C(c2ccc(F)cc2)c2nnnn2CCCCN2CCC(Cc3ccccc3)CC2)cc1` the inhibition was 81% (SLC6A2; transporter uptake, inhibitor; HEK293; 1 µM).
For `COC(=O)Nc1nc2ccc(C(=O)c3cccs3)cc2[nH]1`, the inhibition was 25.9% (DNA dC->dU-editing enzyme APOBEC-3B; enzyme activity, inhibitor, fluorescence; 100 µM).
`Oc1cccc(Nc2nc(-c3ccc(F)cc3F)cs2)c1` has an inhibition of -24.9% (Muscarinic acetylcholine receptor M5 (CHRM5, Homo sapiens, UniProt P08912); cell-free assay; 10 µM).
`Fc1ccc(C(c2ccc(F)cc2)c2nnnn2CCCN2CCC(CCCc3ccccc3)CC2)cc1` has an inhibition of 23.8% (SLC6A2; transporter uptake, inhibitor; HEK293; 1 µM).
The inhibition of `CNC(=O)c1cc(Oc2ccc(NC(=O)Nc3ccc(Cl)c(C(F)(F)F)c3)cc2)ccn1` is reported as 84% (Fibroblast growth factor receptor 1 (FGFR1, Homo sapiens, UniProt P11362, V561M); cell-free assay; 10 µM).
With `Clc1ccc(C(c2ccccc2)c2nnnn2CCCCN2CCC(Cc3ccc(Cl)c(Cl)c3)CC2)cc1` (stereo not shown) the inhibition was 58.9% (SLC6A2; transporter uptake, inhibitor; HEK293; 1 µM).
The inhibition of `CCOC(=O)Oc1ccc2c(=O)c(-c3ccccc3OC)c(C(F)(F)F)oc2c1` is reported as 80% (FPR1; calcium signal, antagonist; 50 µM).
For `CC/C(=N\NC(=O)NCc1cccc(O)c1)c1ccc(O)c(C)c1O`, the inhibition was 1.5% (Fibroblast growth factor receptor 4 (FGFR4, Homo sapiens, UniProt P22455, V550E); enzyme activity, inhibitor; 0.1 µM).
The inhibition of `COc1ccccc1-c1c(C)oc2cc(OC(=O)c3cccs3)ccc2c1=O` is reported as 100% (FPR1; calcium signal, antagonist; 50 µM).
For `OCC1OC(Oc2cc(O)cc(/C=C/c3ccc(O)cc3)c2)C(O)C(O)C1O` (stereo not shown), the inhibition was 31.5% (DNA dC->dU-editing enzyme APOBEC-3B; enzyme activity, inhibitor, fluorescence; 100 µM).
For `COc1ccccc1-c1c(C(F)(F)F)oc2cc(OC(=O)c3ccccc3)ccc2c1=O`, the inhibition was 90% (FPR1; calcium signal, antagonist; 50 µM).
For `Clc1ccc(C(c2ccccc2)c2nnnn2CCCCN2CCN(CCCc3ccccc3)CC2)cc1` (stereo not shown), the inhibition was 63.6% (SLC6A2; transporter uptake, inhibitor; HEK293; 1 µM).
With `CCN(CC)c1ccc(C2=NNC(=O)CC2C)cc1[N+](=O)[O-]` (stereo not shown) the inhibition was 21% (3',5'-cyclic-AMP phosphodiesterase 4B (PDE4B, Homo sapiens, UniProt Q07343); enzyme activity, inhibitor; 0.1 µM).
`CCc1cc2c(=O)c(-c3nc4ccccc4n3C)c(C)oc2cc1OC(C)=O` gave an inhibition of 100% (FPR1; calcium signal, antagonist; 50 µM).
`c1ccc(CCC2CCN(CCCn3nnnc3C(c3ccccc3)c3ccccc3)CC2)cc1` has an inhibition of 74.4% (SLC6A2; transporter uptake, inhibitor; HEK293; 1 µM).
`COc1cc(/C=C/C(=O)CC(=O)/C=C/c2ccc(O)c(OC)c2)ccc1O` gave an inhibition of 75.2% (DNA dC->dU-editing enzyme APOBEC-3B; enzyme activity, inhibitor, fluorescence; 100 µM).
The inhibition of `Fc1ccc(C(c2ccc(F)cc2)c2nnnn2CCCCN2CCC(CCCc3ccccc3)CC2)cc1` is reported as 48% (SLC6A2; transporter uptake, inhibitor; HEK293; 1 µM).
`CCCCCCc1cc2c(=O)c(-c3nc4ccccc4n3C)c(C)oc2cc1OC(C)=O` gave an inhibition of 100% (FPR1; calcium signal, antagonist; 50 µM).
With `Cc1c(COc2c(F)cc(F)cc2F)c2c(n1C)C(=O)C(NCCCN(C)C)=CC2=O` the inhibition was 73% (Ribosyldihydronicotinamide dehydrogenase [quinone] (NQO2, Homo sapiens, UniProt P16083); cell-free assay, inhibitor; 1 µM).
`Cc1nnc2sc(C(=O)NCc3ccc(S(=O)(=O)C(F)(F)F)cc3)c(N)c2c1C` gave an inhibition of 14% (Glutamate receptor ionotropic, NMDA 1 (Grin1, Rattus norvegicus, UniProt P35439); ligand displacement, radioligand; 10 µM).
The inhibition of `Cc1oc2cc(OC(=O)c3ccco3)ccc2c(=O)c1-c1nc2ccccc2n1C` is reported as 100% (FPR1; calcium signal, antagonist; 50 µM).
The inhibition of `CC(=O)N[C@H]1CSSC[C@@H](C(=O)N[C@@H](Cc2c[nH]c3ccccc23)C(N)=O)NC(=O)[C@H](Cc2ccccc2)NC(=O)[C@H](CCCNC(=N)N)NC1=O` is reported as 0% (Melanocortin receptor 4 (MC4R, Homo sapiens, UniProt P32245); ligand displacement, radioligand; 10 µM, 40 min).
`Clc1ccc(C(c2ccccc2)c2nnnn2CCCCN2CCN(CCc3ccccc3)CC2)cc1` (stereo not shown) has an inhibition of 47.6% (SLC6A2; transporter uptake, inhibitor; HEK293; 1 µM).
The inhibition of `O=C(Oc1ccc2c(=O)c(-c3ccccc3)c(C(F)(F)F)oc2c1)c1cccs1` is reported as 90% (FPR1; calcium signal, antagonist; 50 µM).
The inhibition of `Clc1ccc(CC2CCN(CCCCn3nnnc3C(c3ccccc3)c3ccccc3)CC2)cc1Cl` is reported as 63.9% (SLC6A2; transporter uptake, inhibitor; HEK293; 1 µM).
`Cc1ccc(Nc2nccc(N(C)c3ccc4c(C)n(C)nc4c3)n2)cc1S(N)(=O)=O` gave an inhibition of -4% (Serine/threonine-protein kinase Chk2 (CHEK2, Homo sapiens, UniProt O96017, R145W); enzyme activity, inhibitor; 0.3 µM).
With `CC(=O)c1nn(CC(=O)N2C[C@H](F)C[C@H]2C(=O)Nc2cccc(Br)n2)c2ccc(-c3cnc(C)nc3)cc12` the inhibition was 20.8% (Plasma kallikrein (KLKB1, Homo sapiens, UniProt P03952); enzyme activity, inhibitor; 10 µM).
The inhibition of `CCN1CCN(Cc2ccc(NC(=O)c3ccc(C)c(Oc4ccnc5[nH]ccc45)c3)cc2C(F)(F)F)CC1` is reported as -11.5% (Serine/threonine-protein kinase WNK4 (WNK4, Homo sapiens, UniProt Q96J92); target engagement in cells, inhibitor, chemoproteomics; Huh-7; 1 µM).
